{"data": "Results from different studies", "note": "Lines come from different studies, so protocols differ."}
{"SMILES": "N#Cc1[nH]nnc1-c1csc(-c2ccc(Cl)cc2)n1", "system": "male Sprague-Dawley rat, plasma", "conditions": "oral, 10 mg/kg", "Tmax [h]": 1}
{"SMILES": "CCOC(=O)[C@@]12C[C@@H]1[C@@H](n1ccc3c(NC)nc(C#Cc4ccc(Cl)s4)nc31)[C@H](O)[C@@H]2O", "system": "male Sprague-Dawley rat, plasma", "conditions": "oral, 10 mg/kg", "Tmax [h]": 1.17}
{"SMILES": "C[C@H](Nc1ncnc2[nH]cnc12)c1cc2cccc(Cl)c2c(=O)n1-c1ccccc1", "system": "male Wistar rat, plasma", "conditions": "oral, 25 mg/kg, single dose", "Tmax [h]": 2}
{"SMILES": "COc1nc(-c2cc(C)c(N[C@@H](C)c3cc(F)cc(F)c3)nn2)ccc1-n1cnc(C)c1", "system": "male Sprague-Dawley rat, plasma", "conditions": "intravenous, 1 mg/kg, single dose", "Tmax [h]": 0.083}
{"SMILES": "Cc1c(-c2ccccc2)cccc1N1C(=O)c2cc(CN[C@H](C(=O)O)C(C)O)c(OCc3cccc(C#N)c3)cc2C1=O (some centres unmarked)", "system": "Sprague-Dawley rat, plasma", "conditions": "intravenous, 5 mg/kg", "Tmax [h]": 0.08}
{"SMILES": "COc1cc(/C=C/C(=O)CC(=O)/C=C/c2ccc(O)c(OC)c2)ccc1O", "system": "male Sprague-Dawley rat, plasma", "conditions": "oral, 100 mg/kg", "Tmax [h]": 0.167}
{"SMILES": "C=CC(=O)N1CC2CC(n3nc(-c4ccc(C(=O)Nc5ccccn5)cc4)c4c(N)ncnc43)CC2C1 (centres unmarked)", "system": "male Wistar rat, plasma", "conditions": "oral, 300 mg/kg", "Tmax [h]": 4}
{"SMILES": "CCc1cc(C(=O)NC)c2nccc(N3CCc4c(cc(Cn5ccnc5)cc4-c4cn(C)nc4C(F)(F)F)C3=O)c2c1", "system": "male Sprague-Dawley rat, plasma", "conditions": "oral, 50 mg/kg, single dose", "Tmax [h]": 0.8}
{"SMILES": "O=C(O)CCS(=O)(=O)O", "system": "male Sprague-Dawley rat, plasma", "conditions": "intravenous, 10 mg/kg", "Tmax [h]": 0.083}
{"SMILES": "COc1ccc2c(Cc3ccccc3F)c3n(c(=O)c2c1OC)CCc1cc2c(cc1-3)OCO2", "system": "rat, plasma", "conditions": "oral, 5 mg/kg", "Tmax [h]": 2.66}
{"SMILES": "O=C(Nc1cc(F)c(F)c(F)c1)c1ccc(F)c(S(=O)(=O)NCc2cccc(B(O)O)c2)c1", "system": "male Sprague-Dawley rat, plasma", "conditions": "intravenous, 2 mg/kg", "Tmax [h]": 0.08}
{"SMILES": "CNCc1cc(-c2ccccc2F)n(S(=O)(=O)c2cccnc2)c1", "system": "male Sprague-Dawley rat, plasma", "conditions": "oral, 10 mg/kg", "Tmax [h]": 1}
{"SMILES": "CCc1nc(C(N)=O)c(Nc2ccc(N3CCC(N4CCN(C)CC4)CC3)c(OC)c2)nc1NC1CCOCC1", "system": "male Sprague-Dawley rat, plasma", "conditions": "oral, 10 mg/kg", "Tmax [h]": 11}
{"SMILES": "CC(C)OC(=O)NC1CCN(Cc2cc(Cl)c3cccnc3c2O)CC1", "system": "rat, blood", "conditions": "intraperitoneal, 30 mg/kg", "Tmax [h]": 3}
{"SMILES": "N#Cc1[nH]nnc1-c1cc(Cl)cc(/C=C/c2cccc(C(F)(F)F)c2)c1", "system": "male Sprague-Dawley rat, plasma", "conditions": "oral, 10 mg/kg", "Tmax [h]": 5.3}
{"SMILES": "N#Cc1ccc(Nc2nc(N)cc(Oc3c(F)cc(-c4ccc(C#N)cc4)cc3F)n2)cc1", "system": "Sprague-Dawley rat, plasma", "conditions": "oral, 5 mg/kg", "Tmax [h]": 4}
{"SMILES": "Cl.Clc1ccc2c(c1)nc(N1CCNCC1)n2Cc1ccccc1", "system": "rat, plasma", "conditions": "oral, 5 mg/kg", "Tmax [h]": 0.08}
